Results taken from ChEMBL document CHEMBL1157567, “Design, synthesis, and evaluation of 2-methyl- and 2-amino-N-aryl-4,5-dihydrothiazolo[4,5-h]quinazolin-8-amines as ring-constrained 2-anilino-4-(thiazol-5-yl)pyrimidine cyclin-dependent kinase inhibitors” (J Med Chem, 2010).
Active and inactive are the calls of the source. The calls are words filed in the database; no cut-off is given here.

Legend:
[1] = target: Cyclin-dependent kinase 4/cyclin D1 (Homo sapiens, UniProt P11802); assay: inhibition of CDK4/Cyclin D1; assay type: protein-complex assay
How it was run: (§1)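 Kinase activity measured over 10-point dose-response curves to give IC50; apparent Ki derived from IC50 using the ATP Km of each kinase.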

[2] = target: Cyclin-dependent kinase 7/ cyclin H (Homo sapiens, UniProt P50613); assay: inhibition of CDK7/Cyclin H/MAT1; assay type: protein-complex assay; how it was run: as §1
[3] = target: Cyclin-dependent kinase 2/cyclin E1 (Homo sapiens, UniProt P24941); assay: inhibition of CDK2/Cyclin E; assay type: protein-complex assay; how it was run: as §1
[4] = target: Cyclin-dependent kinase 1/cyclin B1 (Homo sapiens, UniProt P06493); assay: inhibition of CDK1/Cyclin B; assay type: protein-complex assay; how it was run: as §1
CDK9/cyclin T1 = CDK9/cyclin T1 (Homo sapiens, UniProt P50750); assay: inhibition of CDK9/CyclinT1; assay type: protein-complex assay; how it was run: as §1
A2780 [5] = assay: Induction of apoptosis in human A2780 cells assessed as TUNEL-positive cells at 5 uM after 24 hrs by TUNEL assay-based flow cytometric analysis; assay type: functional
How it was run: (§2)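 Cells exposed 24 h to 5 µM compound or assay diluent alone; TUNEL labelling with flow cytometry, 10 000 cells collected; apoptotic (TUNEL-positive) fraction gated against DNA-content cell cycle stage.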

WI-38 [6] = assay: Induction of apoptosis in human WI38 cells assessed as caspase 3/7 activity at 2.5 uM after 24 hrs […]; assay type: functional, cell-based
How it was run: (§3)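 Caspase-3/7 luminescent assay: 10 000 cells seeded per well, treated 24 h; detection reagent added directly at equal volume to medium, read after further 30 min at room temperature.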

A549 = assay: Antiproliferative activity against human A549 cells after 72 hrs by MTT assay; assay type: functional, cell-based; conditions: A549, 72 h
How it was run: (§4)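 MTT (thiazolyl blue tetrazolium) colorimetric viability read-out after 72 h continuous exposure of cultured cells to test compound.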

[7] = target: T1, Cyclin-dependent kinase (Homo sapiens) (UniProt P06493+P11802+P24941+Q00535+Q00534+P50613+Q00526+Q00536+Q07002+P49336+Q00537+P21127+Q96Q40+Q9BWU1+O94921+P50750+Q15131+Q14004+Q8IZL9+Q9NYV4); assay: Inhibition of CDK in human A2780 cells assessed as reduction of pRb levels at 5 uM after 6 hrs by Western bloting; assay type: cell-based
[8] = target: T1, Cyclin-dependent kinase (Homo sapiens); assay: Inhibition of CDK in human A2780 cells assessed as reduction of RNAP2 phosphorylation at Ser5 site at 5 uM after 6 hrs by Western bloting; assay type: cell-based
How it was run: (§5)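 Total cell lysate protein (10 µg) resolved on reducing 4-12% gradient SDS-PAGE after 6 h treatment at 5 µM; probed for RNAP-II phospho-Ser2 and phospho-Ser5 CTD alongside total RNAP-II.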

SAOS-2 = assay: Antiproliferative activity against human Saos2 cells after 72 hrs by MTT assay; assay type: functional, cell-based; conditions: SAOS-2, 72 h; how it was run: as §4
A2780 [9] = assay: Induction of apoptosis in human A2780 cells assessed as caspase 3/7 activity at 2.5 uM after 24 hrs […]; assay type: functional, cell-based; how it was run: as §3
WI-38 [10] = assay: Induction of apoptosis in human WI38 cells assessed as TUNEL-positive cells at 5 uM after 24 hrs by TUNEL assay-based flow cytometric analysis; assay type: functional; how it was run: as §2
MCF7 = assay: Antiproliferative activity against human MCF7 cells after 72 hrs by MTT assay; assay type: functional, cell-based; conditions: MCF7, 72 h; how it was run: as §4
HeLa = assay: Antiproliferative activity against human HeLa cells after 72 hrs by MTT assay; assay type: functional, cell-based; how it was run: as §4
[11] = target: T1, Cyclin-dependent kinase (Homo sapiens); assay: Inhibition of CDK in human A2780 cells assessed as reduction of RNAP2 phosphorylation at Ser2 site at 5 uM after 6 hrs by Western bloting; assay type: cell-based; how it was run: as §5
[12] = target: T1, Cyclin-dependent kinase (Homo sapiens); assay: Inhibition of CDK in human A2780 cells assessed as increase in p53 levels at 5 uM after 6 hrs by Western bloting; assay type: cell-based
HT-29 = assay: Antiproliferative activity against human HT-29 cells after 72 hrs by MTT assay; assay type: functional, cell-based; conditions: HT-29, 72 h; how it was run: as §4

Chain of CDK9/cyclin T1 (O60563 whole entry): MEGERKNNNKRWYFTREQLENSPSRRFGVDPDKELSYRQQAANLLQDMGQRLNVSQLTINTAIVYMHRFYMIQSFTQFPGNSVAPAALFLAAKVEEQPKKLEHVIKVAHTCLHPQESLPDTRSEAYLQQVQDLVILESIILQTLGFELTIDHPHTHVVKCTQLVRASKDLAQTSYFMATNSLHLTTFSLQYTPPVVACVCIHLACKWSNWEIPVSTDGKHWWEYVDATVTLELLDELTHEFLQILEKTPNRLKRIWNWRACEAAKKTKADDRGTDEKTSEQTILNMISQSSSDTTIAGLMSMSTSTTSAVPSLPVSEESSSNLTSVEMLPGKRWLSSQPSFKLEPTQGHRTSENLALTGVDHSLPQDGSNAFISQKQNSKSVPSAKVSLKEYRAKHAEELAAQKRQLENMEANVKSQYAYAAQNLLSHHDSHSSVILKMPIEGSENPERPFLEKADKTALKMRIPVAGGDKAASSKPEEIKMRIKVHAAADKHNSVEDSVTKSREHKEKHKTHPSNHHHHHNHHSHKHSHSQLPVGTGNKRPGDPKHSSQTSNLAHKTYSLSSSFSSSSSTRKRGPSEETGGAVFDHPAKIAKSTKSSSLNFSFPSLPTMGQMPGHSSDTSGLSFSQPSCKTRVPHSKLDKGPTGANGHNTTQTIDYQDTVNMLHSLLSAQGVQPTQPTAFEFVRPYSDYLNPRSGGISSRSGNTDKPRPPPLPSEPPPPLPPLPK
Chain of CDK9/cyclin T1 (P50750 whole entry): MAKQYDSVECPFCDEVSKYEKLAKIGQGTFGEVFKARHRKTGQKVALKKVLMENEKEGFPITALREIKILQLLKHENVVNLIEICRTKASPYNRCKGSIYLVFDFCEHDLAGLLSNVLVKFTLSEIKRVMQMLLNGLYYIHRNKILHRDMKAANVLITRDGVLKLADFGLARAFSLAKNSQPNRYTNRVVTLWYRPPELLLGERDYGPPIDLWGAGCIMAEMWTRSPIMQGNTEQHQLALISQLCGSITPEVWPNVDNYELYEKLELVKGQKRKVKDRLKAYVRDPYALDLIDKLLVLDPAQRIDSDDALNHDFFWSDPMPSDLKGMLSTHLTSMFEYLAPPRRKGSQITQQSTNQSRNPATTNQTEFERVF
Chain of Cyclin-dependent kinase 4/cyclin D1 (P11802 whole entry): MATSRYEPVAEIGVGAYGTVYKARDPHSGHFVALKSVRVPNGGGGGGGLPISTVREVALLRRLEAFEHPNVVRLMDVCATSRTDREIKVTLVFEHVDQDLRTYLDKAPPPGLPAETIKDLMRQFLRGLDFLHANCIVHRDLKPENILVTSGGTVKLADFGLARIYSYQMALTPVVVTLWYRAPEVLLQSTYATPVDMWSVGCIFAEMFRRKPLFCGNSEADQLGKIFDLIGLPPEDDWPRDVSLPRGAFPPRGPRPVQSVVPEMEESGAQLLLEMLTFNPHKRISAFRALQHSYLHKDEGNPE
Chain of Cyclin-dependent kinase 4/cyclin D1 (P24385 whole entry, further chain): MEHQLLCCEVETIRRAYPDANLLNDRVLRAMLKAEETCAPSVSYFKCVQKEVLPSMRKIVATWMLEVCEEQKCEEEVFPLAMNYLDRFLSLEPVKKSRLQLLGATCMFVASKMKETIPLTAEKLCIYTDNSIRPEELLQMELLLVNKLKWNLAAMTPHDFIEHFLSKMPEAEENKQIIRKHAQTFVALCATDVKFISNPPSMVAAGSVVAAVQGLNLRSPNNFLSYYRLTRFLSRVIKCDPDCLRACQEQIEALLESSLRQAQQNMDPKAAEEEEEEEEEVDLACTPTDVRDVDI
Chain of Cyclin-dependent kinase 1/cyclin B1 (P06493 whole entry): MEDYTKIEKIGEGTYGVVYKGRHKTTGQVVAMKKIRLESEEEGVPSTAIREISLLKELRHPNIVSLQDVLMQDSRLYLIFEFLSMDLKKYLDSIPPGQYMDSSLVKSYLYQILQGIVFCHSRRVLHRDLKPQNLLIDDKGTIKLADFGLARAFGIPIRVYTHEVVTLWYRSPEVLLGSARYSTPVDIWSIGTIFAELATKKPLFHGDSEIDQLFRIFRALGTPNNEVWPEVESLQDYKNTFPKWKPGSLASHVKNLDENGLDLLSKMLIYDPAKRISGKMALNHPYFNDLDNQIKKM
Chain of Cyclin-dependent kinase 1/cyclin B1 (P14635 whole entry, further chain): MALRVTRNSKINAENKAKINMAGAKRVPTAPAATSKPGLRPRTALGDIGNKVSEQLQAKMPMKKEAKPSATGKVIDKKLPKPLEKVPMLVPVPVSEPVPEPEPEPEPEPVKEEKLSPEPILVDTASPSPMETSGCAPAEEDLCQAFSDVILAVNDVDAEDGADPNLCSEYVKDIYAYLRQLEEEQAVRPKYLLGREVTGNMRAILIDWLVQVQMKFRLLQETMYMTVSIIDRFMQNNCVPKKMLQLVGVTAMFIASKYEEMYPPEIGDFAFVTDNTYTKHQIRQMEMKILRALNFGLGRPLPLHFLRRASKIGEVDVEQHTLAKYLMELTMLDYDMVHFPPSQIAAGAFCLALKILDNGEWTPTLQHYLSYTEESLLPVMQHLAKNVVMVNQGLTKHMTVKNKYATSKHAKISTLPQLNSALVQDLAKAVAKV
Chain of Cyclin-dependent kinase 7/ cyclin H (P51946 whole entry): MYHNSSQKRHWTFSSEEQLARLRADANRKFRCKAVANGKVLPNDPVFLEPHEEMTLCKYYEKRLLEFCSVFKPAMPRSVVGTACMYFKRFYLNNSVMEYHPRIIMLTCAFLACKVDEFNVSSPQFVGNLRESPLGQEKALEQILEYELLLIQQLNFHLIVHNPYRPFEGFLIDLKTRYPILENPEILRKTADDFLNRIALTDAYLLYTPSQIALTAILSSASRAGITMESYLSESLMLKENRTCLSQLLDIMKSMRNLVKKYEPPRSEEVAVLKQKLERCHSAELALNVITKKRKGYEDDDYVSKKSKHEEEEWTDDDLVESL
Chain of Cyclin-dependent kinase 7/ cyclin H (P50613 whole entry): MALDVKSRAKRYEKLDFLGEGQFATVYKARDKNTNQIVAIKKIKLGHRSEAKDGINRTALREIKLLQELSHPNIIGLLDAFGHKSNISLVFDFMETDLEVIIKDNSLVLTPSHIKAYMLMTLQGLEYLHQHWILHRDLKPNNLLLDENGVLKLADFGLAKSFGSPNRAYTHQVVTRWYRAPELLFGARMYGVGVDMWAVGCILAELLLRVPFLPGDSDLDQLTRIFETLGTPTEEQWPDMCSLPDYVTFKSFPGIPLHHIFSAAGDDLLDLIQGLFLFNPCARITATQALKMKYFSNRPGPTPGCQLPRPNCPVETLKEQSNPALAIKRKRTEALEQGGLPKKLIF

| Compound | Ki [1] [nM] | Ki [2] [nM] | Ki [3] [nM] | Ki [4] [nM] | Ki (CDK9/cyclin T1) [nM] | other results |
| --- | --- | --- | --- | --- | --- | --- |
| Cc1nc2c(s1)-c1nc(N)ncc1CC2 | > 10000 | > 10000 | > 10000 | > 10000 | > 10000 |  |
| Cc1nc2ccc3cnc(N(C)c4cccc([N+](=O)[O-])c4)nc3c2s1 | > 10000 | > 10000 | 1600 | 7500 | > 10000 |  |
| Cc1nc2c(s1)-c1nc(Nc3ccc(N(C)C)cc3)ncc1CC2 | 37 | 60 | 10 | 2500 | 640 |  |
| Cc1nc2c(s1)-c1nc(N(C)c3cccc([N+](=O)[O-])c3)ncc1CC2 | > 10000 | 1800 | 590 | 2700 | 12000 |  |
| Cc1nc2c(s1)-c1nc(Nc3ccc([N+](=O)[O-])cc3)ncc1CC2 | > 10000 | 4800 | 130 | 310 | 140 |  |
| Cc1nc2c(s1)-c1nc(Nc3cccc([N+](=O)[O-])c3)ncc1CC2 | 2000 | 790 | 23 | 320 | 2 | Activity (A2780 [5]): 20%; Activity (WI-38 [6]): inactive; IC50 (A549): 690 nM; Activity [7]: Active; Activity [8]: Active; IC50 (SAOS-2): 1200 nM; Activity (A2780 [9]): Active; Activity (WI-38 [10]): 0.7%; IC50 (MCF7): 1700 nM; IC50 (HeLa): 1100 nM; Activity [11]: Active; Activity [12]: Active; IC50 (HT-29): 1400 nM |
| Cc1nc2ccc3cnc(Nc4ccccc4)nc3c2s1 | 2700 | > 10000 | 24 | 1700 | > 10000 |  |
| Cc1nc2c(s1)-c1nc(Nc3ccccc3)ncc1CC2 | 900 | 2200 | 1 | 750 | 260 |  |
| Cc1nc2c(s1)-c1nc(Nc3ccc(O)cc3)ncc1CC2 | 540 | 300 | 1 | 200 | 490 |  |
| Cc1nc2c(s1)-c1nc(Nc3ccc(Cl)nc3)ncc1CC2 | 40 | 1400 | 25 | 19 | 1200 |  |
| Nc1nc2c(s1)-c1nc(Nc3ccccc3)ncc1CC2 | 330 | 1200 | 88 | 630 | 110 |  |
| CN(C)c1ccc(Nc2ncc3c(n2)-c2sc(N)nc2CC3)cc1 | 470 | 500 | 31 | 98 | 160 |  |
| COC(=O)c1ccc(Nc2ncc3c(n2)-c2sc(C)nc2CC3)cc1 | 2400 | 6300 | 920 | 700 | 670 |  |
| COc1ccc(Nc2ncc3c(n2)-c2sc(C)nc2CC3)cn1 | 120 | 1100 | 49 | 78 | 1000 |  |
| Cc1nc2c(s1)-c1nc(Nc3ccc(N4CCOCC4)cc3)ncc1CC2 | > 10000 | 1000 | 200 | 15000 | 640 |  |
| Cc1nc2c(s1)-c1nc(Nc3ccc(C(F)(F)F)cc3)ncc1CC2 | 4900 | > 10000 | 160 | 960 | 1900 |  |
| Cc1nc2c(s1)-c1nc(Nc3cccc(O)c3)ncc1CC2 | 580 | 53 | 11 | 360 | 32 |  |
| Nc1nc2c(s1)-c1nc(Nc3cccc([N+](=O)[O-])c3)ncc1CC2 | 130 | 140 | 1 | 18 | 3 |  |
